Screening results: PubChem BioAssay, several laboratories
This is a sample that favours compounds with a hit; in the whole collection about 4% have one here.
PHOSPHO1 inh = blocks human PHOSPHO1 phosphatase activity | inhibition, % at 13.3 µM | recombinant PHOSPHO1, absorbance phosphatase assay | Q8TCT1 | actives 1.1% (n = 290,000); in the data active means inhibition above about 60%
Target sequence (Q8TCT1 whole entry, looked up): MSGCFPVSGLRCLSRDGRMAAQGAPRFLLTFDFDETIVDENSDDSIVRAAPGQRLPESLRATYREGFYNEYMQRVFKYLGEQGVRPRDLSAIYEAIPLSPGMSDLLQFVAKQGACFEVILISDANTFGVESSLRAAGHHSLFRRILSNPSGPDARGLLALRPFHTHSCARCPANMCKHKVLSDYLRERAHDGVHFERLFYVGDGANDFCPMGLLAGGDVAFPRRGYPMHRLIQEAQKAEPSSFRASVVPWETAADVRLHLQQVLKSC
hERG rescue = shields human hERG channel from block by proarrhythmic agents; AID 1511; CHO-hERG, FluxOR thallium flux, dofetilide IC70 present; actives 0.51% (n = 310,000); activation (rescue from dofetilide block), less the hit threshold, % at 10 µM; Q12809;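 active means activation above the mean of controls blocked by dofetilide plus 5 SD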;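 further: thallium influx through hERG after potassium depolarization seen as dye fluorescence rise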
KCNQ1 block = human KCNQ1 channel inhibition | actives 1.3% (n = 310,000) | AID 2642 | CHO-K1 KCNQ1, FluxOR thallium flux fluorescence; stronger effect = higher value | B-score at 10 µM;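 active means compounds whose thallium flux B-score, printed positive for inhibition, exceeds three library SD while starting fluorescence stays within three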;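 further: channel opened by potassium depolarization with thallium stimulus after 20 min compound exposure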
KCNK3 inh = human KCNK3 channel inhibition, primary screen. O14649. CHO-KCNK3 thallium flux, FluxOR fluorescence; stronger effect = lower value. B-score at 10 µM. actives 0.84% (n = 340,000). AID 602410;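 active means B-score under library mean minus 4 SD, starting fluorescence ratio at most library mean plus 5 SD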;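 further: more negative B-score means stronger inhibition of thallium flux through KCNK3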
KCNQ1 act = human KCNQ1 channel potentiation or activation. P51787. CHO-K1 KCNQ1, thallium flux FluxOR fluorescence; stronger effect = higher value. B-score at 10 µM. actives 0.35% (n = 310,000). AID 2648;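 active means fluorescence ratio B-score, a plate-corrected score, at least three library SD, with initial intensity B-score within 5 SD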
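System: Stable KCNQ1 CHO-K1 line | Incubation: 90 min dye loading and 20 min compound exposure, both at room temperature | Measure: Ratio B score | Medium: Assay buffer for compound exposure, DMSO matched across wells | Compound dosing: Single-concentration screen | Probe or stimulus: K+/Tl+ depolarizing stimulus | Measured by: Kinetic FluxOR fluorescence, 10 s baseline plus 110 s post-stimulus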
KCNK9 block = inhibitors of human KCNK9 two-pore domain potassium channel. Q9NPC2. HEK293 KCNK9, FluxOR thallium flux fluorescence; stronger effect = lower value. B-score at 10 µM. actives 1.2% (n = 310,000);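 active means ratio B-score over 3 SD below the library mean, with starting fluorescence within 5 SD of its mean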;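 further: negative B-score means less thallium flux so channel inhibition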
Hits are given with their value.

Cc1ccc(NC(=S)Nc2ccc(S(=O)(=O)Nc3ncccn3)cc2)cc1Cl was read as PHOSPHO1 inh inactive, hERG rescue inactive, KCNQ1 block 10, KCNQ1 act inactive and KCNK9 block inactive.
For CC(C)S(=O)(=O)C1=NSC2=NC(=O)/C(=C\c3ccc(-c4ccccc4)o3)C(=N)N21 the results were PHOSPHO1 inh inactive, hERG rescue inactive, KCNQ1 block 8, KCNK3 inh inactive, KCNQ1 act inactive and KCNK9 block inactive.
N#C/C(=C\c1ccc(-c2ccccc2Cl)o1)C(=O)Nc1nc2ccccc2s1 was read as PHOSPHO1 inh inactive, hERG rescue 10, KCNQ1 block inactive, KCNK3 inh inactive, KCNQ1 act inactive and KCNK9 block inactive.
CCCn1nnnc1SCC(=O)N1CCOCC1 was read as PHOSPHO1 inh inactive, hERG rescue inactive, KCNQ1 block inactive, KCNK3 inh inactive, KCNQ1 act inactive and KCNK9 block inactive.
For O=C(Oc1ccc2cc(Br)ccc2c1)c1cccnc1 the results were PHOSPHO1 inh inactive, hERG rescue inactive, KCNQ1 block inactive, KCNK3 inh inactive, KCNQ1 act inactive and KCNK9 block inactive.
Screening Cc1cc(C(=O)CSc2n[nH]c(N)n2)c(C)n1-c1ccccc1 returned PHOSPHO1 inh 95, hERG rescue inactive, KCNQ1 block inactive, KCNK3 inh inactive, KCNQ1 act inactive and KCNK9 block inactive.
`O=C(/C=C/c1ccc(Cl)cc1)c1cccnc1` gave PHOSPHO1 inh inactive, hERG rescue inactive, KCNQ1 block inactive, KCNK3 inh inactive, KCNQ1 act inactive and KCNK9 block inactive.
CC(C)(C)N1C(=O)[C@H]2[C@@H](c3ccc(Br)cc3)N3C(=O)N(c4cccc(Br)c4)C(=O)[C@@]3(Cc3ccccc3)[C@H]2C1=O was read as PHOSPHO1 inh inactive, hERG rescue inactive, KCNQ1 block inactive, KCNK3 inh inactive, KCNQ1 act inactive and KCNK9 block -6.9.
CC(=O)NC(=S)NNC(=O)COc1ccc(Br)cc1 was read as PHOSPHO1 inh 61 and KCNK3 inh inactive.
COc1ccccc1/C=C1\NC(=S)N(CC2CCCO2)C1=O (centres undefined) was read as PHOSPHO1 inh 97.4, hERG rescue inactive, KCNQ1 block inactive, KCNK3 inh inactive, KCNQ1 act inactive and KCNK9 block inactive.
Screening CCCCOc1ccc(C(=O)NCC(=O)N2CC=C(c3ccccc3)CC2)cc1 returned hERG rescue inactive, KCNQ1 block inactive, KCNK3 inh inactive, KCNQ1 act inactive and KCNK9 block inactive.
N=c1c2c(-c3ccccc3)c(-c3ccccc3)n(Cc3ccccc3)c2ncn1CCCn1ccnc1 was read as PHOSPHO1 inh inactive, hERG rescue inactive, KCNQ1 block inactive, KCNK3 inh inactive, KCNQ1 act inactive and KCNK9 block inactive.
O=C(Nc1cc(C(F)(F)F)ccc1N1CCOCC1)C1Cc2ccccc2CN1C(=O)c1ccco1 (centres undefined) was read as PHOSPHO1 inh 65.2, hERG rescue inactive, KCNQ1 block inactive, KCNK3 inh inactive, KCNQ1 act inactive and KCNK9 block inactive.
`CC(C)NC(=O)/C(C#N)=C/c1ccc(N(C)C)o1` gave PHOSPHO1 inh inactive, hERG rescue inactive, KCNQ1 block 7, KCNK3 inh inactive, KCNQ1 act inactive and KCNK9 block inactive.
Screening CCOC(=O)CSc1nnc(CNc2ccc(Cl)cc2)n1Cc1ccccc1 returned PHOSPHO1 inh inactive, hERG rescue inactive, KCNQ1 block 8, KCNK3 inh inactive, KCNQ1 act inactive and KCNK9 block inactive.
`Cc1cc(C)c(OCC(=O)Nc2ccccc2N2CCCCC2)c(C)c1` gave hERG rescue inactive, KCNQ1 block inactive, KCNK3 inh inactive, KCNQ1 act inactive and KCNK9 block inactive.
`CCN1/C(=C/c2ccc3cc(C)cc(C)c3[n+]2CC)Sc2cc(C)ccc21` gave PHOSPHO1 inh inactive and KCNK3 inh inactive.
`CC(=O)C1=C(O)C(=O)N(c2ccc(O)cc2)C1c1ccc(F)cc1` (centres undefined) gave PHOSPHO1 inh inactive, hERG rescue inactive, KCNQ1 block inactive, KCNK3 inh inactive, KCNQ1 act inactive and KCNK9 block inactive.
